Converted amounts (≈) assume the structure as drawn.
Columns and labels:
[1] = test system: Mycobacterium tuberculosis; experiment: Antimycobacterial activity against Mycobacterium tuberculosis H37Rv after 4 days by MABA assay; format: functional; details: 96 h
Staphylococcus aureus = experiment: Antimicrobial activity against Staphylococcus aureus ATCC 29213 by broth microdilution method; format: functional
Outline: (§1)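 Broth microdilution in cation-adjusted Mueller-Hinton broth against the QC strain, following the standard method for inoculum preparation and incubation. Samples were serially diluted twofold from 16 to 0.125, in triplicate, with DMSO as solvent and diluent. A gentamicin accuracy control was made up in water and diluted in broth. MIC was the lowest concentration giving complete growth inhibition, read by eye.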

Escherichia coli = experiment: Antimicrobial activity against Escherichia coli ATCC 25922 by broth microdilution method; format: functional; outline: as §1
[2] = test system: Mycobacterium tuberculosis; experiment: Antimycobacterial activity against Mycobacterium tuberculosis H37Rv at 128 uM after 4 days by MABA assay; format: functional
Vero [3] = experiment: Cytotoxicity against african green monkey Vero cells at 128 uM; format: cell-based; details: chlorocebus sabaeus
[4] = test system: Mycobacterium tuberculosis; experiment: Antimycobacterial activity against Mycobacterium tuberculosis H37Rv transfected with pFPCA-luxAB grown under anaerobic condition for 10 days followed by 24 hrs incubation under aerobic condition by LORA assay; format: functional
Vero [5] = experiment: Cytotoxicity against african green monkey Vero cells; format: ADME, cell-based; details: Chlorocebus sabaeus
[6] = Selectivity index, ratio of EC50 for african green monkey VERO cells to MIC for Mycobacterium tuberculosis H37Rv; format: functional
[7] = test system: Mycobacterium tuberculosis; experiment: Antimycobacterial activity against Mycobacterium tuberculosis H37Rv transfected with pFPCA-luxAB at 128 uM with pFPCA-luxAB grown under anaerobic condition for 10 days followed by 24 hrs incubation under aerobic condition by LORA assay; format: functional
[8] = test system: Mycobacterium tuberculosis; experiment: Antimycobacterial activity against Mycobacterium tuberculosis H37Rv at 21 uM after 4 days by MABA assay; format: functional; details: 96 h

Row | Structure (SMILES) | MIC [1] | MIC (Staphylococcus aureus) | MIC (Escherichia coli) | MIC [4] | other results
1 | COc1ccc(Cn2ccc3c(-c4ccco4)ncnc32)cc1 | 0.16 µM (≈ 0.0489 µg/mL) |  |  |  | 
2 | COc1ccc(Cn2ccc3c(-c4ccco4)nc(Cl)nc32)cc1 | 0.08 µM (≈ 0.0272 µg/mL) |  |  |  | 
3 | COc1ccc(Cn2cnc3c(-c4ccco4)ccnc32)cc1 | 63 µM (≈ 19.2 µg/mL) | > 16 µg/mL | > 16 µg/mL |  | 
4 | COc1ccc(Cn2cnc3c(-c4ccco4)cc(Cl)nc32)cc1 | > 128 µM | > 16 µg/mL | > 16 µg/mL |  | Activity [2]: 37%
5 | COc1ccc(Cn2cnc3c(-c4ccco4)nccc32)cc1 | 0.84 µM (≈ 0.256 µg/mL) | > 16 µg/mL | > 16 µg/mL | 80 µM (≈ 24.4 µg/mL) | Activity (Vero [3]): 0%; IC50 (Vero [5]): > 128 µM; Selectivity Index [6]: >150
6 | COc1ccc(Cn2cnc3c(-c4ccco4)nc(Cl)cc32)cc1 | 0.16 µM (≈ 0.0544 µg/mL) | > 16 µg/mL | > 16 µg/mL | 48 µM (≈ 16.3 µg/mL) | Activity (Vero [3]): 30%; IC50 (Vero [5]): > 128 µM; Selectivity Index [6]: >800
7 | COc1ccc(Cn2ccc3c(-c4ccco4)ccnc32)cc1 | 44 µM (≈ 13.4 µg/mL) | > 16 µg/mL | > 16 µg/mL |  | 
8 | COc1ccc(Cn2ccc3c(-c4ccco4)cc(Cl)nc32)cc1 | > 128 µM | > 16 µg/mL | > 16 µg/mL |  | Activity [2]: 86%
9 | COc1ccc(Cn2ccc3c(-c4ccco4)nccc32)cc1 | 1.4 µM (≈ 0.426 µg/mL) | > 16 µg/mL | > 16 µg/mL | 28 µM (≈ 8.52 µg/mL) | IC50 (Vero [5]): 12 µM; Selectivity Index [6]: 8.6
10 | COc1ccc(Cn2ccc3c(-c4ccco4)nc(Cl)cc32)cc1 | 0.09 µM (≈ 0.0305 µg/mL) | > 16 µg/mL | > 16 µg/mL | > 128 µM | IC50 (Vero [5]): 58 µM; Selectivity Index [6]: 644; Activity [7]: 53%
11 | COc1ccc(Cn2cnc3c(-c4ccco4)cccc32)cc1 | 29 µM (≈ 8.83 µg/mL) | > 16 µg/mL | > 16 µg/mL |  | 
12 | COc1ccc(Cn2ccc3c(-c4ccco4)cccc32)cc1 | > 21 µM | > 16 µg/mL | > 16 µg/mL |  | inhibition at 21 µM [8]: 0%
13 | COc1ccc(Cn2cnc3c(-c4ccco4)ncnc32)cc1 | 2.1 µM (≈ 0.643 µg/mL) |  |  |  | 
14 | COc1ccc(Cn2cnc3c(-c4ccco4)nc(Cl)nc32)cc1 | 0.36 µM (≈ 0.123 µg/mL) |  |  |  | 
15 | NNC(=O)c1ccncc1 [ISONIAZID] | 0.28 µM (≈ 0.0384 µg/mL) |  |  | > 128 µM | 
16 | O=[N+]([O-])c1cn2c(n1)OC[C@@H](OCc1ccc(OC(F)(F)F)cc1)C2 [PRETOMANID] | 0.44 µM (≈ 0.158 µg/mL) |  |  | 3.11 µM (≈ 1.12 µg/mL) | 
17 | CO[C@H]1/C=C/O[C@@]2(C)Oc3c(C)c(O)c4c(O)c(c(/C=N/N5CCN(C)CC5)c(O)c4c3C2=O)NC(=O)/C(C)=C\C=C\[C@H](C)[C@H](O)[C@@H](C)[C@@H](O)[C@@H](C)[C@H](OC(C)=O)[C@@H]1C [RIFAMPIN] | 0.09 µM (≈ 0.0741 µg/mL) |  |  | 0.97 µM (≈ 0.798 µg/mL) | 

— ChEMBL document CHEMBL1811771, “Synthesis and antimycobacterial activities of non-purine analogs of 6-aryl-9-benzylpurines: Imidazopyridines, pyrrolopyridines, benzimidazoles, and indoles” (Bioorg Med Chem, 2011)
